Entries after “also recorded” stand apart in the source; their conditions may differ. Read-outs that look alike come from different tables or passages of the source. Values belong to the compound of their own block, whether it stands above or below them.
What was measured:
[1] = biological target: human TRPM2 (Homo sapiens, UniProt O94759); format: cell-based; conditions: for TRPM2 current amplitudes at fivefold higher concentration: fivefold higher concentrations
[2] = system: TRPM2; conditions: with preincubation; cited from earlier work
[3] = biological target: mouse TRPM7 (Mus musculus, UniProt Q923J1); assay: Whole-cell patch clamp of TRPM7 currents in tetracycline-inducible HEK293 cells; format: cell-based; conditions: +80 mV, 200 s
In short: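 Tetracycline-inducible HEK293 cells carrying FLAG-murine TRPM7 were induced with 1 μg/mL tetracycline 5–22 h beforehand. Cells were then incubated 15 min in culture medium with 100 nM, 500 nM or 2 μM test compound. Pipette: 140 mM K-glutamate with 10 mM BAPTA. Ramps ran −100 to +100 mV at 0.5 Hz, 21–25 °C. Amplitudes, not capacitance-corrected, were taken at +80 mV and 200 s, normalized, and fitted for IC50 and Hill coefficient.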

[4] = biological target: CRAC (Orai1/STIM1) (Homo sapiens, UniProt Q96D31); format: cell-based; conditions: 2 μM, 30–60 min exposure
In short: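 HEK293 cells stably expressing STIM1 were transiently transfected with CRACM1-pIRES2-EGFP and patched 24–48 h later, with EGFP identifying cotransfected cells. External solution contained 10 mM CaCl2 and 10 mM TEA-Cl (pH 7.2, 300 mOsm). Ramps ran −150 to +150 mV over 50 ms. Bath solution was control or supplemented with test compound. Current–voltage relationships were taken at 100 s.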

[5] = biological target: endogenous TRPM4 (Homo sapiens, UniProt Q8TD43); assay: Whole-cell patch clamp of endogenous TRPM4-like currents in Jurkat T lymphocytes; format: cell-based; conditions: 500 nM
In short: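 Jurkat T cells were incubated with 500 nM test compound or none in standard external solution before whole-cell recording. Recordings were made within the first 60 min of incubation. Pipette: Cs-glutamate-based solution with intracellular Ca2+ clamped to 2 μM. Ramps ran −100 to +100 mV (50 ms, 0.5 Hz) from 0 mV, at 21–25 °C. Currents were extracted at −80 mV.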

[6] = biological target: TRPV1 (Rattus norvegicus, UniProt O35433); format: cell-based; conditions: 500 nM, 10 μM capsaicin
In short: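 INS-1 cells were incubated with 500 nM test compound or none in standard external Ringer's solution before whole-cell patch clamp at 21–25 °C. Pipette: 140 mM Cs-glutamate, 8 NaCl, 1 MgCl2, 10 HEPES (pH 7.2), with Ca2+ left unbuffered. Ramps ran −100 to +100 mV over 50 ms at 0.5 Hz from a 0 mV holding potential. Amplitudes were taken at −80 mV.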

[7] = biological target: endogenous TRPM2 (Rattus norvegicus, UniProt E9PTA2); format: cell-based
In short: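 INS-1 cells (RPMI, 10% FBS) were held in standard external Ringer's (pH 7.2) containing the test compound. Whole-cell currents were recorded during the first 60 min, at 21–25 °C. Pipette: 140 mM Cs-glutamate, unbuffered Ca2+, ADPR 100 or 500 μM. Ramps ran −100 to +100 mV (50 ms, 0.5 Hz). Amplitudes at −80 mV and 50 s were expressed as percent inhibition of control and fitted for IC50 and Hill coefficient.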

[8] = system: INS-1 cells; assay: Appearance of INS-1 cells during exposure in patch-clamp sessions; format: cell-based, rat
In short: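 Rat insulinoma INS-1 cells were grown at 37 °C, 5% CO2 in RPMI with 10% FBS. During whole-cell patch-clamp sessions at 21–25 °C, cells were held in standard external Ringer's solution with continual exposure to the test compound.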

[9] = system: TRPM2-overexpressing HEK293 cells; format: cell-based

human TRPM2, sequence (O94759 whole entry): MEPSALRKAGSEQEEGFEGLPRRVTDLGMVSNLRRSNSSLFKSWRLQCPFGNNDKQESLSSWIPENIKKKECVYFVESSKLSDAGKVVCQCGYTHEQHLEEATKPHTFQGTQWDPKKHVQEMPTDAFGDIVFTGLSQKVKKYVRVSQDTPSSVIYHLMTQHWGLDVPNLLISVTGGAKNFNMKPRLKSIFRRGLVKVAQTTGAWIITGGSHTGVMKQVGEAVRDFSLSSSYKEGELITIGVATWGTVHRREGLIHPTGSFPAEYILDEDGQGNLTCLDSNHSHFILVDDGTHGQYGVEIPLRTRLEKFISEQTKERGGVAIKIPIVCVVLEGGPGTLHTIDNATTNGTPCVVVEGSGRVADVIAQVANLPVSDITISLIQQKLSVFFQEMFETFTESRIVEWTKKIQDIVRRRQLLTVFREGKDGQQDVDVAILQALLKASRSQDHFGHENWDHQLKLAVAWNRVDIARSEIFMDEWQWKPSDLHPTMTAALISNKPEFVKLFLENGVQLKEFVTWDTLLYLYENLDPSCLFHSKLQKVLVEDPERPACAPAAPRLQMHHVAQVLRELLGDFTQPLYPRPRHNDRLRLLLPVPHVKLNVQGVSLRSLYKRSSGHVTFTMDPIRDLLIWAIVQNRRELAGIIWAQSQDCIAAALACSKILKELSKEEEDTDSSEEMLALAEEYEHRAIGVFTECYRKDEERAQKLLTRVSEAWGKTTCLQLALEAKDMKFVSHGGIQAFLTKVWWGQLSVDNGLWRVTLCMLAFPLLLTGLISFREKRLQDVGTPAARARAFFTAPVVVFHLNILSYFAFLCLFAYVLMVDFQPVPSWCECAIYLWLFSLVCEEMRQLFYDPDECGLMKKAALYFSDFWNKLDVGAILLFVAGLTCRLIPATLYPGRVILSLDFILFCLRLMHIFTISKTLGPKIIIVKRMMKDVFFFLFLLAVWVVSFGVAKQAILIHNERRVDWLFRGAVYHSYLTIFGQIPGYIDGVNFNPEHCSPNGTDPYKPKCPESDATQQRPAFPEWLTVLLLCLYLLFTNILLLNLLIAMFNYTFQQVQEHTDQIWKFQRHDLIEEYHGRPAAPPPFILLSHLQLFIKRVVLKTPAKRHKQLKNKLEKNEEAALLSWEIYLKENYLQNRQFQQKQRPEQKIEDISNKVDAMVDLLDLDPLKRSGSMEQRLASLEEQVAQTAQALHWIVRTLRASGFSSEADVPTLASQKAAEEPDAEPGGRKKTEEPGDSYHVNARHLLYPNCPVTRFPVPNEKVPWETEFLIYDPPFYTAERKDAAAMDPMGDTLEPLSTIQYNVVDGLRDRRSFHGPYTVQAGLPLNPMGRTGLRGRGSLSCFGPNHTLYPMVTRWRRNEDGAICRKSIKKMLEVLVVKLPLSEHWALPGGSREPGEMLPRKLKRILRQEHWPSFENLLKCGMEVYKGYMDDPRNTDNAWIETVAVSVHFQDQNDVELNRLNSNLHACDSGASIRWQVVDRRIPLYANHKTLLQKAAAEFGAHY
CRAC (Orai1/STIM1), sequence (Q96D31 whole entry, species assumed): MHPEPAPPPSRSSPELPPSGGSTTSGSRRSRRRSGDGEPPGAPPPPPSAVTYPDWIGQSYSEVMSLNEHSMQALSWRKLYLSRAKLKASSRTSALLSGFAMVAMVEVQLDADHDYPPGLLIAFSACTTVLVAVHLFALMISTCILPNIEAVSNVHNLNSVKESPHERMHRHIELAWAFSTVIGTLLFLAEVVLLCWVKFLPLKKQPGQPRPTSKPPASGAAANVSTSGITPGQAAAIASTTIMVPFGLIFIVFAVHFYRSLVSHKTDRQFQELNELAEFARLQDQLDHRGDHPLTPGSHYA
CRAC (Orai1/STIM1), sequence (Q13586 23-685 partner, species assumed): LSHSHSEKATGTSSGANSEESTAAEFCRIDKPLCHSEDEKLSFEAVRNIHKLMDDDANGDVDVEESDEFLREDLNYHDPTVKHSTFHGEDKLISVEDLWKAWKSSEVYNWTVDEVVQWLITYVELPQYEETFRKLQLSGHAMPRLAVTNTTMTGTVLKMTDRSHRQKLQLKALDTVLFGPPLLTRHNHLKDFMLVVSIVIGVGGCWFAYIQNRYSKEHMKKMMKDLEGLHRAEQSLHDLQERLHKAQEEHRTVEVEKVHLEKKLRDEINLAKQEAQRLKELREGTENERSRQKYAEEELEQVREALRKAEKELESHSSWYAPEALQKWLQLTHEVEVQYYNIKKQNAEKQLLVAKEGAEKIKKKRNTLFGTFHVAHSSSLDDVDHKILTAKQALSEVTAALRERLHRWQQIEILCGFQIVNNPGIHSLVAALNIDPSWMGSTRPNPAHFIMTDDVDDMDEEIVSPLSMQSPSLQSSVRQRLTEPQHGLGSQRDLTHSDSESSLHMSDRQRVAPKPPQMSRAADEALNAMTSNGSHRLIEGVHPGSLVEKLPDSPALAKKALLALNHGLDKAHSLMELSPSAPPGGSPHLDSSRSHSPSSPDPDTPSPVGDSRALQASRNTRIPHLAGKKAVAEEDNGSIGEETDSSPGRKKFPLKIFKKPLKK
endogenous TRPM4, sequence (Q8TD43 whole entry): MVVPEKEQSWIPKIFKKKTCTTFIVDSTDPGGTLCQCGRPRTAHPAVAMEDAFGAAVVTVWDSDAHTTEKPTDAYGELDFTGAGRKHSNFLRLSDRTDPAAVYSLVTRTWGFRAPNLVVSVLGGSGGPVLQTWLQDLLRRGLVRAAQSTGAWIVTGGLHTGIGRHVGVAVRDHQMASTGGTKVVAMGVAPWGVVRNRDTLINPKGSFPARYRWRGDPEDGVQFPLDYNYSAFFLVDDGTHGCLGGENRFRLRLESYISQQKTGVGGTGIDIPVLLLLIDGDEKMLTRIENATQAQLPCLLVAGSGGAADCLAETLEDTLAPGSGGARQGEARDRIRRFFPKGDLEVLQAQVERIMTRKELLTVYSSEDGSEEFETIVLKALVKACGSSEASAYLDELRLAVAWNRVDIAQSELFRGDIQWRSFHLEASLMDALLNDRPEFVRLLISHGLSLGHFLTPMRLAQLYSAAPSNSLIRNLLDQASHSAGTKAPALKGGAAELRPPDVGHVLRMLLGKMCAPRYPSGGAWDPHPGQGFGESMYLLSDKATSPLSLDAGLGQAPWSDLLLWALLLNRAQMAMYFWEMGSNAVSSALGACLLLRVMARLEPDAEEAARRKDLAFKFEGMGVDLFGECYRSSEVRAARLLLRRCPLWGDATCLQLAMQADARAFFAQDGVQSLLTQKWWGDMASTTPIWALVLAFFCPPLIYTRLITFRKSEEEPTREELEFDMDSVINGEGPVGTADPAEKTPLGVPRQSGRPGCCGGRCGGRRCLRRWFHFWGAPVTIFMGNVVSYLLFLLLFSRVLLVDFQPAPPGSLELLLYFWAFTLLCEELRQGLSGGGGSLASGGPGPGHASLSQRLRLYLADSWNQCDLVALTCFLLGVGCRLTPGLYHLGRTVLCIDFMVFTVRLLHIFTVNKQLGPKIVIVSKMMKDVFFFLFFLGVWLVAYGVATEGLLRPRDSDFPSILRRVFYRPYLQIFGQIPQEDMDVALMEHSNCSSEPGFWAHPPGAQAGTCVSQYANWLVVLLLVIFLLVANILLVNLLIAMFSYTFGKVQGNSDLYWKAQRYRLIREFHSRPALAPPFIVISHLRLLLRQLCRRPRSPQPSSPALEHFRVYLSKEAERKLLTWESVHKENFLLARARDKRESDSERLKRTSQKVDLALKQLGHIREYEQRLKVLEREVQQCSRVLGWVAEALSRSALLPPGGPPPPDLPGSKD
TRPV1, sequence (O35433 whole entry): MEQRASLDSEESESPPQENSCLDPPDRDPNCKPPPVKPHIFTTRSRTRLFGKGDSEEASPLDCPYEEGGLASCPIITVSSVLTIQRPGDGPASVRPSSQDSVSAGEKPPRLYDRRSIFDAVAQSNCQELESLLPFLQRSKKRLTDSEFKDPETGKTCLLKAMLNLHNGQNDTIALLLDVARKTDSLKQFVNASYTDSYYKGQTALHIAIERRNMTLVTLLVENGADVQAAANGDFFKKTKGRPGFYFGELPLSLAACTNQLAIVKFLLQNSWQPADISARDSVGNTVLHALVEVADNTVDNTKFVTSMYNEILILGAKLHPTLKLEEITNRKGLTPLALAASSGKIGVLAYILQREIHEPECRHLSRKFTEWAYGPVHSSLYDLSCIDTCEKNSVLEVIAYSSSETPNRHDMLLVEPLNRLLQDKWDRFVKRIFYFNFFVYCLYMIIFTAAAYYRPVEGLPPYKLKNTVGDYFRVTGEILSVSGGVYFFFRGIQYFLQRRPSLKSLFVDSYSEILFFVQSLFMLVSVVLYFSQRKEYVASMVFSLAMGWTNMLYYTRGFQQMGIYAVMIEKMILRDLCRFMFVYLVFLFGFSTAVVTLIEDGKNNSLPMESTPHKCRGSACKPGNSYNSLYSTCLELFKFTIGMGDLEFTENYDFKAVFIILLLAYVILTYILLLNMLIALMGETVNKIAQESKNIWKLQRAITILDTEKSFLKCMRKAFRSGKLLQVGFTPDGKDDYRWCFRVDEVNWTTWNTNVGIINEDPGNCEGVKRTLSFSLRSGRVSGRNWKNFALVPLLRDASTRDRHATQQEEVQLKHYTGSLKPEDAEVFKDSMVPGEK

Structure (SMILES): O=C1NCCc2c(OCCCCN3CCCCC3)cccc21 [DPQ, 3,4-dihydro-5-[4-(1-piperidinyl)butoxyl]-1(2H)-isoquinolinone]
- Effect on TRPM2-mediated currents (ADPR in pipet) ([1]; PARP-1 inhibitors, 100 μM ADPR, first 60 min): did not affect

Structure (SMILES): COc1cc(/C=C/C(=O)CC(=O)/C=C/c2ccc(O)c(OC)c2)ccc1O [curcumin]
- Concentration range blocking TRPM2 currents [2]: low nanomolar range

- Incubation time to reach full potency (full onset) of TRPM2 inhibition ([1]; 2 μM scalaradial): ~ 20 min
- Effect of acute application on TRPM2 currents ([1]; 2 μM, acute application): did not significantly affect
- Hill coefficient of TRPM2 concentration-response fit ([1]; 30–60 min incubation, −80 mV, 100 s): 1.3
- Time dependency of TRPM2 inhibition when added internally ([1]; added to the cell internally, data not shown): not affected
- Time to recovery of TRPM2 currents after drug removal ([1]; after 60 min incubation in 2 μM): ≤ 5 min
- Hill coefficient of TRPM7 concentration-response fit [3]: 2
- Effect on ADPR-induced currents ([7]; 0.5–2.0 μM): largely abolished
- Hill coefficient of INS-1 TRPM2 dose-response fit ([7]; −80 mV, 50 s): 4
- Time cells appeared healthy with continual exposure ([8]; 500 nM and lower concentrations): at least 1 h
- Condition of INS-1 cells ([8]; 2 μM): rapidly deteriorated
Structure (SMILES): CC(=O)O[C@H]1C[C@@H]2[C@@]3(C)CCCC(C)(C)[C@@H]3CC[C@@]2(C)[C@@H]2CC=C(C=O)[C@H](C=O)[C@@]12C [scalaradial]
- Effect on CRAC currents [4]: no significant inhibition; also recorded: did not significantly affect; also recorded: failed to inhibit
- Effect on TRPM4 current [5]: without affecting the current; also recorded: failed to inhibit
- Effect on TRPV1 current [6]: does not inhibit; also recorded: failed to inhibit

Structure (SMILES): O=C(O)CC[C@@H](Cc1ccc(OCc2ccccc2)cc1)NC(=O)CCCCCCc1ccccc1 [sPLA2 inhibitor, 5-(4-benzyloxyphenyl)-4S-(7-phenylheptanoylamino)pentanoic acid]
- Effect on TRPM2-mediated currents ([1]; 5 μM, 100 μM ADPR): lack of effect
- Cell death during a 1 h recording session ([9]; 5–10-fold higher concentrations, data not shown): significant cell death

Structure (SMILES): COC[C@H]1OC(=O)c2coc3c2[C@@]1(C)C1=C(C3=O)[C@@H]2CCC(=O)[C@@]2(C)C[C@H]1OC(C)=O [wortmannin]
- Effect on TRPM2-mediated currents ([1]; 20 nM, 60 min preincubation, 500 μM ADPR): failed to affect
- TRPM2 current amplitudes at fivefold higher concentration ([1]; data not shown): comparable to control cells
- Effect on cell viability at fivefold higher concentration ([9]; fivefold higher concentrations, cell rounding, granule formation, blebbing, data not shown): affected cell viability

Structure (SMILES): O=c1[nH]c2ccccc2n1C1CCN(Cc2ccc(-c3nc4cc5[nH]cnc5cc4nc3-c3ccccc3)cc2)CC1 [Akt inhibitor VIII, 1,3-dihydro-1-(1-((4-(6-phenyl-1H-imidazo[4,5-g]quinoxalin-7-yl)phenyl)methyl)-4-piperidinyl)-2H-benzimidazol-2-one]
- Effect on TRPM2-mediated currents ([1]; 200 nM, 60 min preincubation, 500 μM ADPR): failed to affect
- TRPM2 current amplitudes at fivefold higher concentration ([1]; data not shown): comparable to control cells
- Effect on cell viability at fivefold higher concentration [9]: affected cell viability

From PMC6687308 (Journal of natural products, 2017)
